# Experimental data published in ChEMBL document CHEMBL1133294, “Potent, selective 3-pyridylethanolamine beta3 adrenergic receptor agonists possessing a thiazole benzenesulfonamide pharmacophore” (Bioorg Med Chem Lett, 2000).
# pEC50, pIC50: −log10 of the molar value.
# Tested on: not listed separately
# Test: Half life period was determined
# Format: ADME, organism-based, Canis lupus familiaris
# Conditions: dog, in vivo
# Summary of the method: (§1)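 Beagle dogs dosed orally at 10 mg/kg (solution in 0.5% methylcellulose/0.02% sodium lauryl sulfate with 2 equiv HCl) and iv at 3 mg/kg (PEG400/ethanol/normal saline 60:20:20 v/v/v). Blood taken predose and at 5 (iv only), 15, 30 min, 1, 2, 6, 8, 24 h. Plasma drug measured by LC/MS/MS.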
row,SMILES,half-life [h]
1,O=c1n(CCCC2CCCC2)nnn1-c1ccc(S(=O)(=O)Nc2ccc(CCNC[C@H](O)c3cccnc3)cc2)cc1,3.6

# Tested on: not listed separately
# Test: Bioavailability after peroral administration in dogs
# Format: ADME, organism-based, Canis lupus familiaris
# Conditions: dog, in vivo, po
# Summary of the method: as §1
row,SMILES,bioavailability [%]
1,O=S(=O)(Nc1ccc(CCNC[C@H](O)c2cccnc2)cc1)c1ccc(-c2nc(-c3ccc(F)c(F)c3)cs2)cc1,36

# Target: Beta-1 adrenergic receptor (Homo sapiens, UniProt P08588)
# Sequence (P08588 whole entry): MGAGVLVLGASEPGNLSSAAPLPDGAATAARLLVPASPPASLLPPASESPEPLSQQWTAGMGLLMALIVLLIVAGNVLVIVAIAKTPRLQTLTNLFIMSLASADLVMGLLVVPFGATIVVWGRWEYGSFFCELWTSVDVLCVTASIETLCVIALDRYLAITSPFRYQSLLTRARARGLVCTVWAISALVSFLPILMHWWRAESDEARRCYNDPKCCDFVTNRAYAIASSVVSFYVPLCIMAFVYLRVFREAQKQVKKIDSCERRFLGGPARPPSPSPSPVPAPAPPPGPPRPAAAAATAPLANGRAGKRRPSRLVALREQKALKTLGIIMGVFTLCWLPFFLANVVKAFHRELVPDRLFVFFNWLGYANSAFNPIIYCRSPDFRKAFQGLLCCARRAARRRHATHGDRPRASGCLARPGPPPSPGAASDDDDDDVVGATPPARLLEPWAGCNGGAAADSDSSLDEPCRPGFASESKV
# Test: Binding affinity (measured using [125I]iodocyanopindolol) against human Beta-1 adrenergic receptor expressed in CHO cells
# Format: cell-based
# Conditions: not given
# Summary of the method: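 Membranes from CHO cells expressing cloned human β1 receptor; competition binding against 125I-iodocyanopindolol.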
row,SMILES,pIC50
1,CCCCCCc1csc(-c2ccc(S(=O)(=O)Nc3ccc(CCNC[C@H](O)c4cccnc4)cc3)cc2)n1,4.40
2,CCCCCCCCc1csc(-c2ccc(S(=O)(=O)Nc3ccc(CCNC[C@H](O)c4cccnc4)cc3)cc2)n1,5.43
3,O=S(=O)(Nc1ccc(CCNC[C@H](O)c2cccnc2)cc1)c1ccc(Cc2nc(Cc3ccc4ccccc4c3)cs2)cc1,5.60
4,CC(=O)NCCCCCc1csc(-c2ccc(S(=O)(=O)Nc3ccc(CCNC[C@H](O)c4cccnc4)cc3)cc2)n1,4.30
5,CC(=O)Nc1ccc(-c2csc(-c3ccc(S(=O)(=O)Nc4ccc(CCNC[C@H](O)c5cccnc5)cc4)cc3)n2)cc1,6.02
6,O=S(=O)(Nc1ccc(CCNC[C@H](O)c2cccnc2)cc1)c1ccc(-c2nc(-c3cc4ccccc4o3)cs2)cc1,4.05
7,CCCCCCc1ccc(-c2csc(-c3ccc(S(=O)(=O)Nc4ccc(CCNC[C@H](O)c5cccnc5)cc4)cc3)n2)cc1,4.28
8,O=S(=O)(Nc1ccc(CCNC[C@H](O)c2cccnc2)cc1)c1ccc(-c2nc(CCc3ccccc3)cs2)cc1,5.05
9,O=S(=O)(Nc1ccc(CCNC[C@H](O)c2cccnc2)cc1)c1ccc(-c2nc(-c3cnc4ccccc4c3)cs2)cc1,4.72
10,O=S(=O)(Nc1ccc(CCNC[C@H](O)c2cccnc2)cc1)c1ccc(-c2nc(-c3ccc(F)cc3)cs2)cc1,5.82

# Target: Beta-2 adrenergic receptor (Homo sapiens, UniProt P07550)
# Sequence (P07550 whole entry): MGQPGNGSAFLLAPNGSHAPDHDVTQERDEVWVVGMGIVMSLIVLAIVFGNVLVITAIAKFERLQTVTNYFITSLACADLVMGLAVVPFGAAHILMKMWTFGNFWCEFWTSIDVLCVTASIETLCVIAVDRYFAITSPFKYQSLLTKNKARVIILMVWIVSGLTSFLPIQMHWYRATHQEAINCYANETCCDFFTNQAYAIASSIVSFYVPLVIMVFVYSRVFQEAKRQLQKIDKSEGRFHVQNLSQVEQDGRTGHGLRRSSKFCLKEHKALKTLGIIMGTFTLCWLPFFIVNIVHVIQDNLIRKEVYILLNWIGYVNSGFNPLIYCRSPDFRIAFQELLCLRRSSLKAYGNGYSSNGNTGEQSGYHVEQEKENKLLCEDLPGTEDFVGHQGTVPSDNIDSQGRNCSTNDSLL
# Test: Binding affinity against human Beta-2 adrenergic receptor expressed in CHO cells using [125I]iodocyanopindolol
# Format: cell-based
# Conditions: not given
row,SMILES,pIC50
1,CCCCCCc1csc(-c2ccc(S(=O)(=O)Nc3ccc(CCNC[C@H](O)c4cccnc4)cc3)cc2)n1,6.21
2,CCCCCCCCc1csc(-c2ccc(S(=O)(=O)Nc3ccc(CCNC[C@H](O)c4cccnc4)cc3)cc2)n1,5.52
3,O=S(=O)(Nc1ccc(CCNC[C@H](O)c2cccnc2)cc1)c1ccc(Cc2nc(Cc3ccc4ccccc4c3)cs2)cc1,5.70
4,CC(=O)NCCCCCc1csc(-c2ccc(S(=O)(=O)Nc3ccc(CCNC[C@H](O)c4cccnc4)cc3)cc2)n1,4.80
5,CC(=O)Nc1ccc(-c2csc(-c3ccc(S(=O)(=O)Nc4ccc(CCNC[C@H](O)c5cccnc5)cc4)cc3)n2)cc1,5.68
6,O=S(=O)(Nc1ccc(CCNC[C@H](O)c2cccnc2)cc1)c1ccc(-c2nc(-c3cc4ccccc4o3)cs2)cc1,4.31
7,CCCCCCc1ccc(-c2csc(-c3ccc(S(=O)(=O)Nc4ccc(CCNC[C@H](O)c5cccnc5)cc4)cc3)n2)cc1,4.05
8,O=S(=O)(Nc1ccc(CCNC[C@H](O)c2cccnc2)cc1)c1ccc(-c2nc(CCc3ccccc3)cs2)cc1,6.04
9,O=S(=O)(Nc1ccc(CCNC[C@H](O)c2cccnc2)cc1)c1ccc(-c2nc(-c3cnc4ccccc4c3)cs2)cc1,4.33
10,O=S(=O)(Nc1ccc(CCNC[C@H](O)c2cccnc2)cc1)c1ccc(-c2nc(-c3ccc(F)cc3)cs2)cc1,5.72

# Target: T1, Beta-3 adrenergic receptor (Homo sapiens, UniProt P13945)
# Test: Percent increase in adenylyl cyclase activation in CHO cells expressing human beta-3 adrenergic receptor
# Format: functional, cell-based
# Conditions: not given
# Summary of the method: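 Functional adenylyl cyclase stimulation via the β3 receptor. Activation expressed as percent of the maximal stimulation produced by isoproterenol.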
# Target sequence in this assay (P13945 whole entry, looked up): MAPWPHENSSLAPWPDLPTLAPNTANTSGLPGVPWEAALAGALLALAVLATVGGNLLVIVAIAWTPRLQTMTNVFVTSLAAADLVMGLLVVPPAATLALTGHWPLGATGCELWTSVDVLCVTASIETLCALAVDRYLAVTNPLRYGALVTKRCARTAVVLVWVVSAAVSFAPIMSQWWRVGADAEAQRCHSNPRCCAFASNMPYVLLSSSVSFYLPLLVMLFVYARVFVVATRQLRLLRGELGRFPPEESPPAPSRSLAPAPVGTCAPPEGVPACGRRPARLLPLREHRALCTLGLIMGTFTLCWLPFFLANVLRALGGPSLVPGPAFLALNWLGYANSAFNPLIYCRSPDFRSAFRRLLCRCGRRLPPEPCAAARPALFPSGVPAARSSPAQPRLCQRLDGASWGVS
row,SMILES,Max stimulation [%]
1,CCCCCCc1csc(-c2ccc(S(=O)(=O)Nc3ccc(CCNC[C@H](O)c4cccnc4)cc3)cc2)n1,69
2,CCCCCCCCc1csc(-c2ccc(S(=O)(=O)Nc3ccc(CCNC[C@H](O)c4cccnc4)cc3)cc2)n1,84
3,O=S(=O)(Nc1ccc(CCNC[C@H](O)c2cccnc2)cc1)c1ccc(Cc2nc(Cc3ccc4ccccc4c3)cs2)cc1,83
4,CC(=O)NCCCCCc1csc(-c2ccc(S(=O)(=O)Nc3ccc(CCNC[C@H](O)c4cccnc4)cc3)cc2)n1,82
5,CC(=O)Nc1ccc(-c2csc(-c3ccc(S(=O)(=O)Nc4ccc(CCNC[C@H](O)c5cccnc5)cc4)cc3)n2)cc1,82
6,O=S(=O)(Nc1ccc(CCNC[C@H](O)c2cccnc2)cc1)c1ccc(-c2nc(-c3cc4ccccc4o3)cs2)cc1,91
7,CCCCCCc1ccc(-c2csc(-c3ccc(S(=O)(=O)Nc4ccc(CCNC[C@H](O)c5cccnc5)cc4)cc3)n2)cc1,84
8,O=S(=O)(Nc1ccc(CCNC[C@H](O)c2cccnc2)cc1)c1ccc(-c2nc(CCc3ccccc3)cs2)cc1,70
9,O=S(=O)(Nc1ccc(CCNC[C@H](O)c2cccnc2)cc1)c1ccc(-c2nc(-c3cnc4ccccc4c3)cs2)cc1,79
10,O=S(=O)(Nc1ccc(CCNC[C@H](O)c2cccnc2)cc1)c1ccc(-c2nc(-c3ccc(F)cc3)cs2)cc1,81
11,O=S(=O)(Nc1ccc(CCNC[C@H](O)c2cccnc2)cc1)c1ccc(-c2nc(-c3ccc(F)c(F)c3)cs2)cc1,92

# Target: T1, Beta-3 adrenergic receptor
# Test: Stimulated increase in cAMP in CHO cells expressing human beta-3 receptor
# Format: functional, cell-based
# Conditions: not given
# Target sequence in this assay (P13945 whole entry): as the sequence (P13945 whole entry, looked up) above
row,SMILES,pEC50
1,CCCCCCc1csc(-c2ccc(S(=O)(=O)Nc3ccc(CCNC[C@H](O)c4cccnc4)cc3)cc2)n1,7.29
2,CCCCCCCCc1csc(-c2ccc(S(=O)(=O)Nc3ccc(CCNC[C@H](O)c4cccnc4)cc3)cc2)n1,8.00
3,O=S(=O)(Nc1ccc(CCNC[C@H](O)c2cccnc2)cc1)c1ccc(Cc2nc(Cc3ccc4ccccc4c3)cs2)cc1,7.92
4,CC(=O)NCCCCCc1csc(-c2ccc(S(=O)(=O)Nc3ccc(CCNC[C@H](O)c4cccnc4)cc3)cc2)n1,7.30
5,CC(=O)Nc1ccc(-c2csc(-c3ccc(S(=O)(=O)Nc4ccc(CCNC[C@H](O)c5cccnc5)cc4)cc3)n2)cc1,7.35
6,O=S(=O)(Nc1ccc(CCNC[C@H](O)c2cccnc2)cc1)c1ccc(-c2nc(-c3cc4ccccc4o3)cs2)cc1,8.04
7,CCCCCCc1ccc(-c2csc(-c3ccc(S(=O)(=O)Nc4ccc(CCNC[C@H](O)c5cccnc5)cc4)cc3)n2)cc1,8.92
8,O=S(=O)(Nc1ccc(CCNC[C@H](O)c2cccnc2)cc1)c1ccc(-c2nc(CCc3ccccc3)cs2)cc1,7.48
9,O=S(=O)(Nc1ccc(CCNC[C@H](O)c2cccnc2)cc1)c1ccc(-c2nc(-c3cnc4ccccc4c3)cs2)cc1,8.14
10,O=S(=O)(Nc1ccc(CCNC[C@H](O)c2cccnc2)cc1)c1ccc(-c2nc(-c3ccc(F)cc3)cs2)cc1,8.02
